Key:
MCF7 = experiment: Growth inhibition of human MCF7 cells after 72 hrs by MTS assay; details: MCF7, 72 h
[1] = Growth inhibition of human HA22T/VGH cells after 72 hrs by MTS assay
MCF7R = experiment: Growth inhibition of human multidrug-resistant MCF7R cells after 72 hrs by MTS assay
[2] = molecular target: Transcription factor p65 (Homo sapiens) (UniProt Q04206); experiment: Reduction in DNA binding activity of NF-kappaB p65 subunit in human HA22T/VGH cells after 4 hrs relative to control; type: cell-based; details: concentration not given here
Transcription factor p65 (Homo sapiens), sequence (Q04206 whole entry): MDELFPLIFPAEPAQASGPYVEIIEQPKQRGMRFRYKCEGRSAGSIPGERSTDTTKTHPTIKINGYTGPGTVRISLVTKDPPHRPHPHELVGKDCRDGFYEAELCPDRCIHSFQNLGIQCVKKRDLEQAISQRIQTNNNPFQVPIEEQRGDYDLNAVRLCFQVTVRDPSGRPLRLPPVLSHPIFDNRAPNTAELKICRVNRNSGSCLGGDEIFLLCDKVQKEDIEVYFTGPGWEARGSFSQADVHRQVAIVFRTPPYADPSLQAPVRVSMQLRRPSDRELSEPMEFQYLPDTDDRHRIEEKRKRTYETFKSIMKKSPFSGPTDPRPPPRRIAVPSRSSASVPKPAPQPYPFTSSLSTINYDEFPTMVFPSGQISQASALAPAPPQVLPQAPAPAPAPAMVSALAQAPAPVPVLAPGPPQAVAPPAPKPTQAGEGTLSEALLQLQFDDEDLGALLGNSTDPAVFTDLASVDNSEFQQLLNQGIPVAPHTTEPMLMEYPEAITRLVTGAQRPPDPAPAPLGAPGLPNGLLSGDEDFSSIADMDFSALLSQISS
Procedure, shortened: (§1)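 HA22T/VGH cells, which have constitutively active NF-κB, were exposed to compounds at 20 µM for 1.5 or 4 h. DNA-binding activity of the NF-κB p65 subunit was measured and expressed as percent of untreated control.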

[3] = molecular target: Transcription factor p65 (Homo sapiens) (UniProt Q04206); experiment: Reduction in DNA binding activity of NF-kappaB p65 subunit in human HA22T/VGH cells after 1.5 hrs relative to control; type: cell-based; details: concentration not given here
Procedure, shortened: as §1

| Structure (SMILES) | IC50 (MCF7) [µM] | IC70 (MCF7) [µM] | IC50 [1] [µM] | IC70 [1] [µM] | IC50 (MCF7R) [µM] | IC70 (MCF7R) [µM] | inhibition [2] [%] | inhibition [3] [%] |
| --- | --- | --- | --- | --- | --- | --- | --- | --- |
| CO/N=C(\C=C\c1ccc(O)c(OC)c1)CC(/C=C/c1ccc(O)c(OC)c1)=N/OC | 36.3 | 43.4 | 32.9 | 40.4 | 39 | 52.8 | – | – |
| COc1cc(/C=C/C(=O)/C=C(N)/C=C/c2ccc(O)c(OC)c2)ccc1O | 49.9 | 68.1 | 33 | 41.1 | 54.7 | 81.8 | – | – |
| CCNC(=C\C(=O)/C=C/c1ccc(O)c(OC)c1)/C=C/c1ccc(O)c(OC)c1 | 93 | > 100 | 26.1 | 64.4 | 67.6 | 88.8 | – | – |
| COc1cc(/C=C/C(CC(/C=C/c2ccc(O)c(OC)c2)=N/OCc2ccccc2)=N\OCc2ccccc2)ccc1O | 7.1 | 9.2 | 5.9 | 8.4 | 9.3 | 12.9 | 64.3 | 33.7 |
| COc1cc(/C=C/c2cc(/C=C/c3ccc(O)c(OC)c3)on2)ccc1O | 13.1 | 23.2 | 12.8 | 18.3 | 12 | 24.7 | – | – |
| COc1cc(/C=C/C(=O)CC(=O)/C=C/c2ccc(O)c(OC)c2)ccc1O [CURCUMIN] | 29.3 | 51.7 | 17.4 | 24.6 | 26.2 | 46.2 | – | – |
| COc1cc(/C=C/C(=O)/C=C(/C=C/c2ccc(O)c(OC)c2)NCc2ccccc2)ccc1O | > 100 | > 100 | > 100 | > 100 | > 100 | > 100 | – | – |
| COc1cc(/C=C/C(=O)/C=C(/C=C/c2ccc(O)c(OC)c2)NC(C)C)ccc1O | 70.3 | 93.5 | 26.3 | 29.8 | 49.8 | 79.5 | – | – |
| COc1cc(/C=C/C(=O)/C=C(/C=C/c2ccc(O)c(OC)c2)NC(C)c2ccccc2)ccc1O (stereo unspecified) | > 100 | > 100 | > 100 | > 100 | > 100 | > 100 | – | – |

From ChEMBL document CHEMBL1143177, “Antitumor effects of curcumin and structurally beta-diketone modified analogs on multidrug resistant cancer cells” (Bioorg Med Chem Lett, 2008)
